Consider 96 compounds from ChEMBL document CHEMBL4513216, “Probing the Open Global Health Chemical Diversity Library for Multistage-Active Starting Points for Next-Generation Antimalarials” (ACS Infect Dis, 2020).

SMILES strings stand for the structures.

The nature of this series: Toxicity liver stage against HepG2, at 10uM. Format: cell-based. The arrangement: test concentration 10 uM, cell line HepG2-A16-CD81EGFP. To be noted: human, HepG2-A16-CD81EGFP cells; read-out: INHIBITION
The procedure, abridged:
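Uninfected HepG2-A16-CD81EGFP cells, 3 × 10^3 per well, 1536-well, plated on prespotted compound at 10 μM final, parasite-free screening media added to match infected plates; puromycin 10 μM positive, DMSO 0.5% negative; run in parallel with 48 h PbLuc assay at 37 °C, 5% CO2; viability by CellTiter-Glo luminescence, normalized to controls.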
For `Cc1cnn(CCNCc2nc(CNC(=O)c3ccccc3)no2)c1`, the cytotoxicity at 10 µM was -5.92%.
The result for `OCC1(CCOc2ccccc2)CCN(c2ccc(Cl)cn2)CC1` reads -43.4%; that for `CN1CCCN(S(=O)(=O)c2cn(C)cn2)c2cc(F)ccc21`, 6.06%.
For `O=C(NCCC(O)c1cccs1)c1ccco1` (stereo unspecified), the cytotoxicity at 10 µM is -14.7%.
For `O=C(NCCC(=O)N1CCCc2ccccc21)c1c(O)cc(F)cc1F`, the cytotoxicity at 10 µM is 1.35%.
As to `Cc1cc(C(=O)NCc2ccc(F)cc2)nc(C2CCCN2C)n1` (stereo unspecified), the cytotoxicity at 10 µM is -28.7%.
Take `COC(=O)NCCC(=O)NC(C)Cc1cccc(Br)c1` (stereo unspecified): the cytotoxicity at 10 µM was -15.8%.
As to `CC(=O)N[C@@H]1CN(Cc2nnc(-c3ccccc3)o2)C[C@H]1C(C)C`, the cytotoxicity at 10 µM was -0.598%.
The same measure for `COCCCNc1ncc(-c2cccc(F)c2)c(-c2nccn2C)n1`: 8.97%; for `COCCOc1ccccc1NC(C)C(=O)NC(=O)NC(C)(C)C` (stereo unspecified): 1.47%; for `CNC(=O)[C@@]12CCO[C@@H]1CCN(Cc1cccc(C)c1)C2`: -78.4%.
Turning to `c1cn(CCc2c[nH]cn2)c(-c2cc(CN3CCCC3)cs2)n1`, the cytotoxicity at 10 µM was -1.45%.
The same measure for `O=C(CCn1cncn1)NCCOc1cccc(Cl)c1`: 1.58%; for `Cn1ncc(C2CC(=O)NCc3nc4ccccn4c32)c1C1CC1` (stereo unspecified): 6.9%.
For `CN(C)CCNC(=O)c1ccc(OC2CCN(S(C)(=O)=O)CC2)c(Cl)c1`, the cytotoxicity at 10 µM is 1.33%.
The same measure for `O=C1C(Nc2nccn3cnnc23)CCCN1c1ccccc1Cl` (stereo unspecified): 9.05%; for `Cc1nc(C)n(CC2CCCN2c2ncnc3sccc23)n1` (stereo unspecified): -1.09%.
Take `Cc1noc(C)c1CCC(=O)N1CCOCC1CC(=O)N1CCCC1` (stereo unspecified): the cytotoxicity at 10 µM was 0.282%.
The same measure for `CC(C)c1noc(CN2CCN(C(=O)c3ccccc3F)CC2)n1`: -8.08%; for `Cn1cc(C2CC3(CCN(C(=O)c4ccsc4)CC3)NC2=O)cn1` (stereo unspecified): -3.7%; for `CS(=O)(=O)N1C[C@@H]2COC[C@]2(CN2CCOCC2)C1`: 0.472%.
As to `CC(C)C1CN(C(=O)c2ccc3nccnc3c2)CCS1` (stereo unspecified), the cytotoxicity at 10 µM stood at 5.02%.
In the case of `NC(=O)CN1CCC(NC(=O)c2ccn(-c3cccc(F)c3)n2)CC1`, the cytotoxicity at 10 µM is 13.4%.
As for `Cc1ccc(C(=O)Nc2cn[nH]c2)cn1`, the cytotoxicity at 10 µM was -6.1%.
The result for `N#Cc1cccc(NC2CC(=O)N(CCCc3ccccc3)C2)n1` (stereo unspecified) reads 5.82%; that for `O=C(CO[C@@H]1CC[C@H]2[C@H]1OCCN2c1ncccn1)N1CCCC1`, -7.58%; that for `O=C(Nc1cnn(Cc2ccccc2)c1)N1CCN(CCO)CC1`, 2.11%.
Take `CN(C)CCCNCCC(Cc1ccccc1)C1CCOC(C)(C)C1` (stereo unspecified): the cytotoxicity at 10 µM is -4.08%.
For the compound `CN1CCN(C(=O)c2nc3c(o2)CN(C(=O)c2cccnc2)C3)CC1`, the cytotoxicity at 10 µM was -7.06%.
The result for `COc1ccc(-c2nnc(CNCCn3cccn3)o2)cc1` reads -14.5%; that for `CNS(=O)(=O)CC1CCCN1C(=O)c1ccc(C)c(C)c1` (stereo unspecified), -6.93%.
The result for `COc1ccc(-c2n[nH]cc2C2SCC(=O)Nc3[nH]ncc32)cc1` (stereo unspecified) reads -1.33%.
The result for `CC(C)c1nnc(NC(=O)N2CCN(C)CC2c2ccccc2)s1` (stereo unspecified) reads -11.6%.
Regarding `CC(c1ccc2c(c1)OCCO2)N(C)C(=O)c1ccnnc1` (stereo unspecified), the cytotoxicity at 10 µM amounted to 0.94%.
The result for `O=C(COc1ccccc1F)NCCC(O)c1ccoc1` (stereo unspecified) reads -13.4%; that for `Cn1cc(C2CCCN2CC(=O)N(CCC#N)Cc2ccco2)cn1` (stereo unspecified), -6.18%; that for `c1ncn(CC2CCCCN2Cc2cn3ccsc3n2)n1` (stereo unspecified), -13.9%.
The same measure for `CC(C)(C(N)=O)N1CCN(C(=O)c2ccn(-c3cccc(Cl)c3)n2)CC1`: -13.3%; for `COc1ccc2cc(C(=O)NCCNc3ccc(C)nn3)[nH]c2c1`: -3.09%; for `OC1CCN(c2ccccc2NCc2nc(-c3ccoc3)no2)CC1`: 14.5%.
For the compound `CN1CCOC(C(=O)Nc2ccc3[nH]nnc3c2)C1` (stereo unspecified), the cytotoxicity at 10 µM was determined as 6.77%.
For the compound `Cc1noc(-c2ccc(N(C)Cc3cccnc3)nc2)n1`, the cytotoxicity at 10 µM was -1.24%.
The same measure for `O=C(c1ccc(=O)[nH]c1)N1C[C@H]2CC[C@@H](C1)N(Cc1ccccc1)C2`: -100%; for `Cc1ccc(C(=O)Nc2ccc(N3CCCC3)cn2)cc1F`: 47.4%; for `CC(C)c1cc(C(=O)N2CCC3(CC2)c2ccccc2[C@@H](N)[C@@H]3O)cs1`: -7.34%.
The same measure for `O=C(NCCCn1nc2ccccn2c1=O)NC(C1CC1)C1CC1`: 2.74%; for `O=C(Nc1nnn[nH]1)c1ccc(I)c(F)c1`: -2.56%.
Consider `CCN1CCN(C2CCN(Cc3nc(-c4ccoc4)no3)CC2)C1=O`, for which the cytotoxicity at 10 µM is -7.39%.
The same measure for `CS(=O)(=O)c1cn[nH]c1C1CCCCN1C(=O)Cc1cccnc1` (stereo unspecified): -30.7%; for `CC(C)Nc1ncnc2c1CCN(C(=O)Cc1ccccn1)CC2`: 3.3%; for `CCCn1cnnc1CN(C)C(=O)C1CCC(=O)N(C2CCCC2)C1` (stereo unspecified): 2.95%.
As for `CN1CCCN(C(=O)NCc2ccccc2Cn2cncn2)CC1`, the cytotoxicity at 10 µM is 3.58%.
The result for `CCOC(=O)C(C)Nc1ccc(CCN2CCOCC2)cc1` (stereo unspecified) reads -2.2%; that for `Cc1cc(CN2C[C@@H]3CCCO[C@@H]3[C@H](NS(C)(=O)=O)C2)no1`, 11.5%.
As for `CN(Cc1ccc(C(=O)Nc2sccc2C#N)cc1)Cc1ccno1`, the cytotoxicity at 10 µM is -1.65%.
`CCN1CCC2(CC1)CC(NCc1cccs1)c1ccccc1O2` (stereo unspecified): the cytotoxicity at 10 µM was -11.6%.
In the case of `O=C(c1ccncc1F)N1CCc2ncnc(-c3ccncc3)c2CC1`, the cytotoxicity at 10 µM amounted to 2.75%.
The same measure for `O=C(c1cc2ccccc2[nH]1)N1CCC(Nc2cccnn2)CC1`: -16.9%.
The same measure for `O[C@H]1[C@H](NCCSc2ccccn2)c2ccccc2C12CCNCC2`: -13.4%; for `CC(C)N1CCC(C(=O)N(C)CC(=O)c2ccc(O)cc2)CC1`: -4.33%.
As for `c1cncc(CN2CCn3cc(CN4CCCCC4)nc3C2)c1`, the cytotoxicity at 10 µM was -102%.
On to `CC(SCCS(C)(=O)=O)c1nc(Cc2ccc(F)cc2)no1` (stereo unspecified), for which the cytotoxicity at 10 µM came to 4.6%.
The result for `CC(OCC(F)(F)F)C(=O)N1CCN(S(C)(=O)=O)CC1` (stereo unspecified) reads -1.33%.
`O=C(CCc1cc2n(n1)CCN(Cc1ccncc1)C2)N1CCCC1`: the cytotoxicity at 10 µM is -7.97%.
The same measure for `Cc1ccc(CSCCn2nc3ccccn3c2=O)cc1`: 5.64%.
The result for `CS(=O)(=O)N1CCO[C@@H]2CCN(C(=O)c3cccs3)CC[C@H]21` reads -2.35%; that for `Cn1ccnc1CN1CCC(Cn2cc(-c3ccncc3)nn2)CC1`, -4.5%.
On to `O=C(C1CCOCC1)N(CCc1ccccc1)C1CCOC1` (stereo unspecified), for which the cytotoxicity at 10 µM turned out to be 4.77%.
The same measure for `CN1CC(c2ccccc2)CC2(CCN(C(=O)c3ccccc3)CC2)C1` (stereo unspecified): -0.0342%; for `O=C(CN1CCC[C@H]1C(=O)O)NCCOc1cccc(Cl)c1`: -22.6%; for `Cn1c(C(=O)N(CC(N)=O)C2CCCC2)cc(Cl)c1Cl`: 9.31%.
The result for `COc1c(Br)c(C(=O)NC2CC2)nn1C` reads 3.18%.
The result for `O=C(NCc1csc(Br)c1)c1cnccn1` reads -23.3%.
With `Cc1nnc(SC2CCN(c3sccc3C#N)C2=O)[nH]1` (stereo unspecified), the cytotoxicity at 10 µM came out at 7.25%.
With `CC(C)N1CCOC[C@H]1c1nc(-c2ccncc2)c[nH]1`, the cytotoxicity at 10 µM turned out to be 6.73%.
For the compound `CC(=O)NCc1cccc(-n2ccnc2-c2cccc(C(=O)O)c2)c1`, the cytotoxicity at 10 µM was -2.29%.
For `O[C@H]1CCCC[C@@H]1N1CCN(CCCc2ccc3c(c2)OCO3)CC1`, the cytotoxicity at 10 µM is -3.69%.
For `O=C(c1ccc2nncn2c1)N1CCCCC1Cn1cccn1` (stereo unspecified), the cytotoxicity at 10 µM was -3.11%.
As for `CC(C)CC(=O)Nc1ccc2c(c1)ncn2CC(=O)NCCN(C)C`, the cytotoxicity at 10 µM is -7.58%.
The result for `CC(CN1CCOC1=O)NC(=O)c1cccc(C#N)c1` (stereo unspecified) reads -8.37%.
The result for `CN(Cc1ccccc1OC(F)(F)F)C(=O)C1CCCN(C(N)=O)C1` (stereo unspecified) reads 7.59%; that for `CC(C)NC(=O)[C@@H]1C[C@@H](N)CN1C(=O)CCSCc1ccc(F)cc1`, -3.43%; that for `COc1ccc(OC)c([C@@H]2N[C@H](c3nccs3)Cc3ccsc32)c1`, 12.6%.
Turning to `CN1C(=O)CO[C@H]2CN(C(=O)c3ccc4c(c3)CCCC4)C[C@@H]21`, the cytotoxicity at 10 µM amounted to 5.45%.
In the case of `Cc1ncc(CN(C)C(=O)Nc2cccc(N3CCNC3=O)c2)s1`, the cytotoxicity at 10 µM came to 9.97%.
The result for `O=c1[nH]nc(CNc2ncc(Cl)cn2)[nH]1` reads -5.98%.
The same measure for `CCN(C)S(=O)(=O)N(CC)Cc1ccc2c(c1)OCO2`: -6.62%; for `CCc1ccc(S(=O)(=O)N2CCN(CCn3ccnc3)CC2)cc1`: -8.81%.
As to `Cc1ccccc1CC(=O)N1C[C@@H](O)[C@H](N2CCC(F)(F)CC2)C1`, the cytotoxicity at 10 µM was -14%.
`Cc1cnn(CC2CN(CCCS(C)(=O)=O)CCO2)c1` (stereo unspecified): the cytotoxicity at 10 µM was -2.45%.
The same measure for `O=C(c1ncccc1O)N1CCN(Cc2ccco2)C(CCO)C1` (stereo unspecified): 3.89%; for `CN(CCC(F)(F)F)C(=O)C1CCCN1C(=O)OC(C)(C)C` (stereo unspecified): -0.653%.
The same measure for `Cn1ncc2c(N[C@@H]3C[C@H]4CC[C@@H]3C4)nc(-c3ccncc3)nc21`: 5.89%.
Turning to `CN(C)c1cc2c(nn1)CCN(C(=O)C1CCc3ccccc31)C2` (stereo unspecified), the cytotoxicity at 10 µM was -12.2%.
The result for `CC(C)N(C)CC(=O)N1CCCC(n2ccnc2)C1` (stereo unspecified) reads 5.56%.
The result for `CCCc1nc(N2CC[C@@H](c3ccc4c(c3)OCO4)[C@H](O)C2)no1` reads -9.87%.
